Data published in ChEMBL document CHEMBL3526063, “Metabolism and pharmacokinetics of JM6 in mice: JM6 is not a prodrug for Ro-61-8048” (Drug Metab Dispos, 2012).
pIC50: −log10 of the molar value.

Experiments:
[1] = AUClast in C57BL/6N mouse at 0.05 mg/kg, po administered via gavage by LC-MS/MS analysis; assay type: ADME, organism-based; design: time 0 - last, dose 0.05 mg/kg, route oral; settings: plasma
Method in brief: (§1)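 Male C57BL/6N mice were dosed by oral gavage at 10 mL/kg with a fine suspension in 10% hydroxypropyl-β-cyclodextrin in 50 mM phosphate buffer, pH 7. Plasma was taken at non-serial time points (n=3 per time point), extracted with 0.1% formic acid in acetonitrile containing diclofenac as internal standard, and quantified by UPLC-MS/MS. Composite non-compartmental parameters came from mean concentrations; AUClast by linear trapezoid, kel from at least three terminal points.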

[2] = AUC(infinity) in C57BL/6N mouse at 5 mg/kg, iv administered as single dose by LC-MS/MS analysis; assay type: ADME, organism-based; design: time infinity, dose 5 mg/kg, route intravenous; settings: plasma
Method in brief: (§2)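 Single intravenous bolus of 5 mg/kg to male C57BL/6N mice, given as a filtered 1 mg/mL solution in DMSO:PEG400:water 10:50:40 (v/v). Plasma was extracted in acidified acetonitrile with diclofenac as internal standard and analysed by UPLC-MS/MS. Non-compartmental analysis used mean concentrations (n=3 per time point), with C0 back-extrapolated from the first two samples. AUCinf = AUClast + Ct/kel.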

[3] = Half life in C57BL/6N mouse at 0.05 mg/kg, po administered via gavage by LC-MS/MS analysis; assay type: ADME, organism-based; design: dose 0.05 mg/kg, route oral; settings: in vivo; method in brief: as §1
[4] = Cmax in mouse at 25 mg/kg/day, po; assay type: ADME, organism-based; design: dose 25 mg/kg/day, route oral; settings: in vivo
[5] = Half life in C57BL/6N mouse at 5 mg/kg, iv administered as single dose by LC-MS/MS analysis; assay type: ADME, organism-based; design: dose 5 mg/kg, route intravenous; settings: in vivo; method in brief: as §2
[6] = Plasma protein binding in human at 10 uM for 6 hrs by LC-MS/MS analysis; assay type: ADME, cell-free; settings: read-out: PPB
Method in brief: (§3)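 Equilibrium dialysis: plasma fortified in triplicate (5 and 20 µM rat and mouse; 10 µM human) on donor side, PBS on receiver side; 37°C, 200 rpm, 6 h; both sides by LC-MS/MS.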

[7] = target: Kynurenine 3-monooxygenase (Homo sapiens, UniProt O15229); experiment: Inhibition of human KMO assessed as 3-hydroxykynurenine formation preincubated for 5 mins using 100 uM kynurenine as substrate by LC-MS/MS analysis in presence of 3 mg/ml plasma protein
Kynurenine 3-monooxygenase (Homo sapiens, UniProt O15229), sequence (O15229 whole entry): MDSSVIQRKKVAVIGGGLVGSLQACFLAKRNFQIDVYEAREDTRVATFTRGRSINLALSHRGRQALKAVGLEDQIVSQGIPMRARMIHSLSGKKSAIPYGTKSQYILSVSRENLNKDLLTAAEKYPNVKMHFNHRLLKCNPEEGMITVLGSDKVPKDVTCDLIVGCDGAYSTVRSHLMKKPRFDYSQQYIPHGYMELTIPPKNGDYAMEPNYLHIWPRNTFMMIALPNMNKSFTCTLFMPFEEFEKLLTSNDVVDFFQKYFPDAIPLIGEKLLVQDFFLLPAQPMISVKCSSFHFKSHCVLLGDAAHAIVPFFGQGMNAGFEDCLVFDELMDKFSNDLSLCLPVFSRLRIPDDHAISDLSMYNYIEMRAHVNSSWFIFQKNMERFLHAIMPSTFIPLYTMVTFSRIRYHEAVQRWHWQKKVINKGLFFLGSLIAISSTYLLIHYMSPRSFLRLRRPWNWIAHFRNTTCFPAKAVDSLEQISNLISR
Method in brief: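 Liver mitochondrial KMO (mouse C57 BL/6J or human), 0.3 mg protein/mL in 100 mM potassium phosphate pH 7.4, 200 µM NADPH, NADPH-regenerating system, plus 3 mg/mL plasma protein. Compound pre-incubated 5 min at 25°C; 100 µM kynurenine started reaction for 40 min (mouse) or 60 min (human); TCA stop; 3-hydroxykynurenine by LC-MS/MS. IC50 from 8-point 3-fold series, triplicates, n≥2.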

[8] = Plasma protein binding in mouse at 5 and 20 uM for 6 hrs by LC-MS/MS analysis; assay type: ADME, cell-free; settings: read-out: PPB; method in brief: as §3
[9] = Oral bioavailability in C57BL/6N mouse at 0.05 mg/kg administered via gavage by LC-MS/MS analysis; assay type: ADME, organism-based; settings: in vivo
Method in brief: (§4)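 Male C57BL/6N mice dosed by oral gavage (10 mL/kg) as fine suspensions in 10% hydroxypropyl-β-cyclodextrin in 50 mM phosphate buffer pH 7; dose formulations verified by LC-MS/MS. Plasma analysed by LC-MS/MS; composite non-compartmental parameters from mean concentrations (n=3 per time point), C0 set to zero. %F = dose-normalised po AUCinf over dose-normalised iv AUCinf, only within linear range.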

[10] = Tmax in C57BL/6N mouse at 0.05 mg/kg, po administered via gavage by LC-MS/MS analysis; assay type: ADME, organism-based; design: dose 0.05 mg/kg, route oral; settings: in vivo; method in brief: as §4
[11] = target: Kynurenine 3-monooxygenase (Rattus norvegicus, UniProt O88867); experiment: Inhibition of Wistar rat KMO assessed as 3-hydroxykynurenine formation preincubated for 5 mins using 100 uM kynurenine as substrate by LC-MS/MS analysis in presence of 3 mg/ml plasma protein
Kynurenine 3-monooxygenase (Rattus norvegicus, UniProt O88867), sequence (O88867 whole entry): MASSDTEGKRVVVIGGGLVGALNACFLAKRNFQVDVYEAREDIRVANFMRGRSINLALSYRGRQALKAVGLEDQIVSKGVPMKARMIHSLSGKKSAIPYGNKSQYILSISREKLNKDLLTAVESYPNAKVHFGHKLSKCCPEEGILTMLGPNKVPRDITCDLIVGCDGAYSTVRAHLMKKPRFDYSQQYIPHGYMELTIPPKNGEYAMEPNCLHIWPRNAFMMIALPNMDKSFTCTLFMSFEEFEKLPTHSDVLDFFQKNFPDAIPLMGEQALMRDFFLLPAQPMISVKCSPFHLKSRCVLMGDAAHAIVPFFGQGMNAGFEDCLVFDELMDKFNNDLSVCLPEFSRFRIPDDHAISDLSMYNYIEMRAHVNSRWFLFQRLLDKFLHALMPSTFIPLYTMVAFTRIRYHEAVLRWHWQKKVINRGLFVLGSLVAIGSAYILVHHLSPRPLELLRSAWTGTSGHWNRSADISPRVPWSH
Method in brief: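 KMO from Wistar rat liver (0.3 mg protein/ml) preincubated 5 min at 25°C with compound plus 3 mg/mL plasma protein in 100 mM potassium phosphate pH 7.4, 200 µM NADPH, G6PDH regenerating system. Started with 100 µM kynurenine, 40 min, stopped with TCA; 3-hydroxykynurenine by LC-MS/MS. 8-point 3-fold dilutions; triplicates, ≥2 runs.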

[12] = Half life in simulated gastric fluid of pH 1.2 at 10 uM after 2 and 4 hrs by LC-UV analysis; assay type: ADME
Method in brief: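 Compound at 10 µM was shaken at about 25 °C in simulated gastric fluid (2 g/L NaCl, 3.2 g/L pepsin, 0.7% HCl, pH 1.2) and in pepsin-free gastric buffer. Aliquots were taken at 0, 2 and 4 h, diluted into DMSO, and analysed immediately by LC-UV at 254 nm.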

Mus musculus [13] = experiment: Dose normalised Cmax in C57BL/6N mouse at 10 mg/kg, po administered via gavage containing <0.4% Ro-61-8048 by LC-MS/MS analysis; assay type: ADME, organism-based; design: dose 10 mg/kg, route oral; settings: in vivo; method in brief: as §1
Liver = experiment: Metabolic stability in mouse liver microsomes assessed as intrinsic clearance at 1 uM after 5 to 40 mins by LC-MS/MS analysis
Mus musculus [14] = experiment: Tmax in C57BL/6N mouse at 10 mg/kg, po administered via gavage containing <0.4% Ro-61-8048 by LC-MS/MS analysis; assay type: ADME, organism-based; design: dose 10 mg/kg, route oral; settings: in vivo; method in brief: as §4
Mus musculus [15] = experiment: Dose normalised AUC in C57BL/6N mouse at 10 mg/kg, po administered via gavage containing <0.4% Ro-61-8048 by LC-MS/MS analysis; assay type: ADME, organism-based; design: dose 10 mg/kg, route oral; settings: in vivo; method in brief: as §1
[16] = Half life in C57BL/6N mouse at 5 mg/kg, iv administered as single dose containing <0.4% Ro-61-8048 by LC-MS/MS analysis; assay type: ADME, organism-based; design: dose 5 mg/kg, route intravenous; settings: in vivo; method in brief: as §2
Mus musculus [17] = experiment: Half life in C57BL/6N mouse at 10 mg/kg, po administered via gavage containing <0.4% Ro-61-8048 by LC-MS/MS analysis; assay type: ADME, organism-based; design: dose 10 mg/kg, route oral; settings: in vivo; method in brief: as §1
[18] = Metabolic stability in mouse blood assessed as half life at 5 uM by LC-MS/MS analysis; assay type: ADME, tissue-based
Mus musculus [19] = experiment: Dose normalised AUC in C57BL/6N mouse at 5 mg/kg, iv administered as single dose containing <0.4% Ro-61-8048 by LC-MS/MS analysis; assay type: ADME, organism-based; design: dose 5 mg/kg, route intravenous; settings: in vivo; method in brief: as §2

| AUC(0-t) [1] [µM·h] | AUC(0-inf) [2] [µM·h] | half-life [3] [h] | Cmax [4] [nM] | half-life [5] [h] | fraction unbound at 6 h, 10 µM [6] | pIC50 [7] | fraction unbound at 6 h [8] | bioavailability [9] [%] | Tmax [10] [h] | pIC50 [11] | half-life at 10 µM [12] [h] | Cmax/dose (Mus musculus [13]) [nM] | CLH (Liver) [µL/min/mg] | Tmax (Mus musculus [14]) [h] | AUC/dose (Mus musculus [15]) [nM·kg·h/mg] | half-life [16] [h] | t1/2 (Mus musculus [17]) [h] | half-life at 5 µM [18] [h] | AUC/dose (Mus musculus [19]) [nM·kg·h/mg] | SMILES |
| --- | --- | --- | --- | --- | --- | --- | --- | --- | --- | --- | --- | --- | --- | --- | --- | --- | --- | --- | --- | --- |
| 4.3 | 550 | 5.2 | 280 | 6.5 | < 0.01 | < 4.52 | < 0.01 | 70 | 0.5 | 5.10 |  |  |  |  |  |  |  |  |  | COc1ccc(S(=O)(=O)Nc2nc(-c3cccc([N+](=O)[O-])c3)cs2)cc1OC |
|  |  |  |  |  |  |  |  |  |  |  | > 18 | 110 | 220 | 0.5 | 110 | 0.72 | 1.1 | > 2.5 | 1000 | COc1ccc(S(=O)(=O)Nc2nc(-c3cccc([N+](=O)[O-])c3)c(CN3CCCCC3)s2)cc1OC |
